From ChEMBL document CHEMBL4017453, “Design, synthesis and optimization of bis-amide derivatives as CSF1R inhibitors” (Bioorg Med Chem Lett, 2017)
In brackets after ≈: the same amount, converted by molar mass. Activity calls are given as the source filed them. The calls are words filed in the database; no cut-off is given here.

How the values were obtained:
[1] = Growth inhibition of mouse BMMC at 1 uM after 72 hrs by CellTiter-Glo luminescent assay relative to control; assay type: functional; details: read-out: GI
Method in brief: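 Cell viability in primary mouse bone marrow-derived macrophages, which depend on CSF1 for survival; inhibition measured at 1 single concentration.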

[2] = biological target: Mast/stem cell growth factor receptor Kit (Homo sapiens, UniProt P10721); assay: Inhibition of human c-Kit using poly[Glu:Tyr] (4:1) as substrate measured after 2 hrs in presence of [33gammaP]ATP by […] ion exchange chromatographic method
Mast/stem cell growth factor receptor Kit, sequence (P10721 whole entry): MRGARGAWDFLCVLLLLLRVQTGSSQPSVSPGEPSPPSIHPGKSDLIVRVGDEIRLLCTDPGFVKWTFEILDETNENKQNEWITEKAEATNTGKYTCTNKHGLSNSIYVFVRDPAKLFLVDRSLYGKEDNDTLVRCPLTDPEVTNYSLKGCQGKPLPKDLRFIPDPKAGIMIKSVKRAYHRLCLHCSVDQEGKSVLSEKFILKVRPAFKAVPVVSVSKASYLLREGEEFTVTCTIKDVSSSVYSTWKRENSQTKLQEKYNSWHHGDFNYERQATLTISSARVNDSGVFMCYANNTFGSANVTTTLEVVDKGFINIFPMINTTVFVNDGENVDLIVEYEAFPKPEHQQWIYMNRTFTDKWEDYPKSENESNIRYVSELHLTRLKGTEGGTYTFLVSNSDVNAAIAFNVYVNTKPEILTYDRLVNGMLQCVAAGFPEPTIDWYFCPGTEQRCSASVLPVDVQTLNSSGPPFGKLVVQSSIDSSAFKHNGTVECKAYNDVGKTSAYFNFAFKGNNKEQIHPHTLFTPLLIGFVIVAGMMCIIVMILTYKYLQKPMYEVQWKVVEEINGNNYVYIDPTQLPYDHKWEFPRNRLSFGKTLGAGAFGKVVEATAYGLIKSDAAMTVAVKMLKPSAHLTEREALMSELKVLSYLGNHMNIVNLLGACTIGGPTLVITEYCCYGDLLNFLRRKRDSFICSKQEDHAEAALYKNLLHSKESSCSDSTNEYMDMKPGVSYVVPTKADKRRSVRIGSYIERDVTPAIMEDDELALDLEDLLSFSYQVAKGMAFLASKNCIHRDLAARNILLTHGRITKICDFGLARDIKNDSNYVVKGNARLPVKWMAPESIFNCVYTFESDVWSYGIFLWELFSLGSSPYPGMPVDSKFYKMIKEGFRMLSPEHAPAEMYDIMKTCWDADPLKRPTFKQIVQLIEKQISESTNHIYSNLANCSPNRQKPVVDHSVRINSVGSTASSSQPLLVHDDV
Method in brief: (§1)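 Radiometric kinase assay: enzyme incubated with [γ-33P]-ATP and peptide substrate; IC50 curves fitted per compound. Selectivity expressed as c-Kit IC50 over CSF1R IC50.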

[3] = test system: RAW264.7; assay: Growth inhibition of mouse RAW264.7 cells at 1 uM after 72 hrs by CellTiter-Glo luminescent assay relative to control; assay type: functional; details: for inhibition of growth at 1 µM: RAW264.7, 72 h, read-out: GI
[4] = Stability in mouse liver microsomes assessed as compound remaining at 1 uM after 30 mins in presence of NADPH by LC/MS/MS analysis; assay type: ADME, microsome; details: read-out: Stability
Method in brief: (§2)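 Metabolic stability in human or mouse liver microsomes supplemented with NADPH; reported as percent of parent remaining relative to time-zero control.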

[5] = Stability in human liver microsomes assessed as compound remaining at 1 uM after 30 mins in presence of NADPH by LC/MS/MS analysis; assay type: ADME, microsome; details: read-out: Stability; method in brief: as §2
[6] = Tmax in CD-1 mouse at 10 mg/kg, po; assay type: ADME, organism-based; details: in vivo
Method in brief: (§3)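 Mice given a single IV dose (2 mg/kg) or oral dose (10 mg/kg); plasma levels followed over time. AUClast taken from time 0 to last quantifiable concentration; Cmax and Tmax read from observed profile; CL is systemic clearance and Vss volume at steady state, both from IV; oral bioavailability derived from PO versus IV exposure.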

[7] = test system: Liver; assay: Drug metabolism in mouse liver microsomes assessed as demethylation by measuring N-(4-methyl-3-(3-(1-methyl-1H-pyrazol-4-yl)benzamido)phenyl)-4-(piperazin-1-ylmethyl)-3-(trifluoromethyl)benzamide level at 10 uM measured after 1 hr in presence of NADPH; assay type: ADME, microsome
[8] = Terminal half life in CD-1 mouse at 10 mg/kg, po; assay type: ADME, organism-based; details: in vivo, read-out: beta t1/2 (converted); method in brief: as §3
[9] = Kinetic solubility of the compound in PBS buffer at pH 7.4 at […] after 1 hr by nephelometry; assay type: physicochemical; details: read-out: Kinetic_solubility
Method in brief: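 Kinetic solubility determined in isotonic phosphate buffer.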

[10] = Stability in mouse plasma assessed as compound remaining at 1 uM after 4 hrs by LC/MS/MS analysis; assay type: ADME, cell-free; details: read-out: Stability
Method in brief: (§4)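 Test article incubated 4 h in human or mouse plasma to probe amidase hydrolysis; percent parent remaining versus time-zero control.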

[11] = Oral bioavailability in CD-1 mouse at 10 mg/kg; assay type: ADME, organism-based; details: in vivo; method in brief: as §3
[12] = AUC (0 to last) in CD-1 mouse at 10 mg/kg, po; assay type: ADME, organism-based; set-up: dose 10 mg/kg, route oral, time 0 - last; details: in vivo; method in brief: as §3
[13] = Volume of distribution at steady state in CD-1 mouse at 2 mg/kg, iv; assay type: ADME, organism-based; details: in vivo, read-out: Vdss; method in brief: as §3
[14] = Terminal half life in CD-1 mouse at 2 mg/kg, iv; assay type: ADME, organism-based; details: in vivo, read-out: beta t1/2 (converted); method in brief: as §3
[15] = Systemic clearance in CD-1 mouse at 2 mg/kg, iv; assay type: ADME, organism-based; details: in vivo; method in brief: as §3
[16] = AUC (0 to last) in CD-1 mouse at 2 mg/kg, iv; assay type: ADME, organism-based; set-up: dose 2 mg/kg, time 0 - last, route intravenous; details: in vivo; method in brief: as §3
[17] = Cmax in CD-1 mouse plasma at 2 mg/kg, iv; assay type: ADME, organism-based; set-up: dose 2 mg/kg, route intravenous; method in brief: as §3
[18] = Clearance in iv dosed mouse; assay type: ADME, organism-based; details: in vivo; method in brief: as §3
[19] = Cmax in CD-1 mouse plasma at 10 mg/kg, po; assay type: ADME, organism-based; set-up: dose 10 mg/kg, route oral; method in brief: as §3
[20] = Stability in human plasma assessed as compound remaining at 1 uM after 4 hrs by LC/MS/MS analysis; assay type: ADME, cell-free; details: read-out: Stability; method in brief: as §4
[21] = biological target: Macrophage colony-stimulating factor 1 receptor (Homo sapiens, UniProt P07333); assay: Inhibition of human CSF1R using poly[Glu:Tyr] (4:1) as substrate incubated for 2 hrs in presence of [33gammaP]ATP by P81 ion exchange chromatographic method
Macrophage colony-stimulating factor 1 receptor, sequence (P07333 whole entry): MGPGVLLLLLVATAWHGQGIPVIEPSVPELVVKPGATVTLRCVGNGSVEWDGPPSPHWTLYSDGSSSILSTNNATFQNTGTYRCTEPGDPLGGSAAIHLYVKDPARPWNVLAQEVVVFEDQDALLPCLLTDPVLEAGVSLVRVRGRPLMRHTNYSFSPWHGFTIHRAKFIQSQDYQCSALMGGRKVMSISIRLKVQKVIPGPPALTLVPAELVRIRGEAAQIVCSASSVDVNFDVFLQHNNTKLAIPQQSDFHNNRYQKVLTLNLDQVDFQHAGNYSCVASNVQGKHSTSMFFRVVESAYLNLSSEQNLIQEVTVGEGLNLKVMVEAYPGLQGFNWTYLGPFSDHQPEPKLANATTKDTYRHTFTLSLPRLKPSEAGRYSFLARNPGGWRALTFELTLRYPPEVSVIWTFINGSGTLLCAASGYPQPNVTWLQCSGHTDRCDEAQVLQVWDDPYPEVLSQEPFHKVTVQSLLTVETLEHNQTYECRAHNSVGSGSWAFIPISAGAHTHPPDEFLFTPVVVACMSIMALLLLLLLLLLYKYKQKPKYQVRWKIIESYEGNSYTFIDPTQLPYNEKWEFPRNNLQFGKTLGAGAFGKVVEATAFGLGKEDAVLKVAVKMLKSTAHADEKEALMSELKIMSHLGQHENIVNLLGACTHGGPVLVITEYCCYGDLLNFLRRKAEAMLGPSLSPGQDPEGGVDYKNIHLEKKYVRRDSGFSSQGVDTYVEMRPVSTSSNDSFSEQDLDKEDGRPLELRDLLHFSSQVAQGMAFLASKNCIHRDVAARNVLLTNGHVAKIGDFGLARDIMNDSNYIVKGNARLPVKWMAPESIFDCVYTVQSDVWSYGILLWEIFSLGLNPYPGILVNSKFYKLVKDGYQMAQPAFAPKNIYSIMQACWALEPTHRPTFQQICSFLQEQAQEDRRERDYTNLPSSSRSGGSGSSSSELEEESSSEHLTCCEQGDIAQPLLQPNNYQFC

[22] = Apparent permeability from apical to basolateral side in human Caco2 cells at 10 uM incubated for 60 mins by LC-MS/MS analysis; assay type: ADME, cell-based, Caco-2; details: for Papp A→B at 1 h, 10 µM: Caco-2
Method in brief: (§5)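 Caco2 monolayer permeability measured in apical-to-basolateral and basolateral-to-apical directions; mean Papp with SD reported, efflux ratio calculated from the two directions.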

[23] = Apparent permeability from basolateral to apical side in human Caco2 cells at 10 uM incubated for 60 mins by LC-MS/MS analysis; assay type: ADME, cell-based, Caco-2; details: for Papp B→A at 1 h, 10 µM: Caco-2; method in brief: as §5
[24] = organism: Homo sapiens; assay: Selectivity ratio of IC50 for human c-Kit to IC50 for human CSF1R; method in brief: as §1
[25] = test system: Liver; assay: Drug level in mouse liver microsomes treated with N-(4-methyl-3-(3-(1-methyl-1H-pyrazol-4-yl)benzamido)phenyl)-4-((4-methylpiperazin-1-yl)methyl)-3-(trifluoromethyl)benzamide at 10 uM measured after 1 hr in presence of NADPH; assay type: ADME, microsome

## Cc1ccc(NC(=O)c2ccc(CN3CCN(C)CC3)c(C(F)(F)F)c2)cc1NC(=O)c1cccc(-c2ccncc2)c1
[1]
  inhibition of growth at 1 µM: 72%
[2]
  IC50: 390 nM
[3]
  growth inhibition (GI): inactive

## Cc1ccc(NC(=O)c2cccc(C(F)(F)F)c2)cc1NC(=O)c1cccc(-c2cnn(C)c2)c1
[4]
  remaining at 0.5 h, 1 µM: 74%
[2]
  IC50: 130 nM
[5]
  remaining at 0.5 h, 1 µM: 68%
[3]
  growth inhibition (GI): inactive

## Cc1ccc(NC(=O)c2ccc(CN3CCN(C)CC3)c(C(F)(F)F)c2)cc1NC(=O)c1cccc(-c2cccs2)c1
[2]
  IC50: 1680 nM

## Cc1ccc(NC(=O)c2ccc(CN3CCN(C)CC3)c(C(F)(F)F)c2)cc1NC(=O)c1cccc(-c2cnn(C)c2)c1
[6]
  Tmax: 15 min
[7]
  Drug metabolism: Metabolite_Detected
[1]
  inhibition of growth at 1 µM: 81%
[8]
  half-life: 79.2 min
[4]
  remaining at 0.5 h, 1 µM: 7%
[2]
  IC50: 740 nM
[9]
  solubility kinetic at 1 h: 4.7 µM (≈ 2.78 µg/mL)
[10]
  remaining at 4 h, 1 µM: 67%
[11]
  bioavailability: 11%
[12]
  AUC(0-t): 0.16 µM·h
[13]
  Vd: 4.23 L/kg
[14]
  half-life: 13.8 min
[15]
  clearance: 210 mL/min/kg
[16]
  AUC(0-t): 0.27 µM·h
[17]
  Cmax: 850 nM
[5]
  remaining at 0.5 h, 1 µM: 46 to 47%
[18]
  clearance: 210 mL/min/kg
[19]
  Cmax: 160 nM
[3]
  growth inhibition (GI): inactive
[20]
  remaining at 4 h, 1 µM: 95%

## Cc1ccc(NC(=O)c2ccc(CN3CCN(C)CC3)c(C(F)(F)F)c2)cc1NC(=O)c1cccc(-c2cccnc2)c1
[1]
  inhibition of growth at 1 µM: 84%
[2]
  IC50: 900 nM
[3]
  growth inhibition (GI): inactive

## Cc1ccc(C(=O)Nc2ccc(CN3CCN(C)CC3)cc2)cc1NC(=O)c1cccc(-c2cccs2)c1
[1]
  inhibition of growth at 1 µM: 11%
[2]
  IC50: > 10000 nM
[21]
  IC50: > 10 µM
[3]
  inhibition of growth at 1 µM: 8%

## Cc1ncc(NC(=O)c2cccc(C(F)(F)F)c2)cc1NC(=O)c1cncc(-c2cnn(C)c2)c1
[22]; caco-2, 1 h, 10 µM
  Papp: 0.5 ×10⁻⁶ cm/s
[1]
  inhibition of growth at 1 µM: 87%
[4]
  remaining at 0.5 h, 1 µM: 57%
[2]
  IC50: 180 nM
[23]; caco-2, 1 h, 10 µM
  Papp: 36.3 ×10⁻⁶ cm/s
[5]
  remaining at 0.5 h, 1 µM: 60%
[3]
  growth inhibition (GI): inactive

## Cc1ccc(C(=O)Nc2ccc(CN3CCN(C)CC3)c(C(F)(F)F)c2)cc1N(C)C(=O)c1cccc(-c2cccs2)c1
[2]
  IC50: > 10000 nM

## Cc1ccc(C(=O)Nc2ccc(CN3CCN(C)CC3)c(Cl)c2)cc1NC(=O)c1cccc(-c2cccs2)c1
[1]
  inhibition of growth at 1 µM: 20%
[2]
  IC50: 2700 nM
[3]
  inhibition of growth at 1 µM: 4%

## CN1CCN(Cc2ccc(NC(=O)c3ccc(Cl)c(NC(=O)c4cccc(-c5cccs5)c4)c3)cc2C(F)(F)F)CC1
[1]
  inhibition of growth at 1 µM: -7%
[2]
  IC50: 190 nM
[3]
  inhibition of growth at 1 µM: 8%

## Cc1ccc(C(=O)Nc2ccc(CN3CCN(C)CC3)c(C(F)(F)F)c2)cc1NC(=O)c1cccc(-c2cccnc2)c1
[1]
  inhibition of growth at 1 µM: 61%
[2]
  IC50: 210 nM
[3]
  inhibition of growth at 1 µM: 6%

## Cc1ccc(NC(=O)c2cccc(C(F)(F)F)c2)cc1NC(=O)c1cnc(N)nc1
[22]
  Papp A→B at 1 h, 10 µM: 0.1 ×10⁻⁶ cm/s
[1]
  inhibition of growth at 1 µM: 86%
[4]
  remaining at 0.5 h, 1 µM: 65%
[2]
  IC50: 820 nM
[23]
  Papp B→A at 1 h, 10 µM: 5.3 ×10⁻⁶ cm/s
[5]
  remaining at 0.5 h, 1 µM: 91%
[3]
  growth inhibition (GI): inactive

## Cc1ccc(NC(=O)c2ccc(CN3CCN(C)CC3)c(C(F)(F)F)c2)cc1NC(=O)c1cccc(-c2cn[nH]c2)c1
[1]
  inhibition of growth at 1 µM: 80%
[2]
  IC50: 20 nM
[24]
  Ratio IC50: > 40
[21]
  IC50: < 0.0005 µM
[3]
  growth inhibition (GI): inactive

## Cc1ccc(NC(=O)c2ccc(CN3CCN(C)CC3)c(C(F)(F)F)c2)cc1NC(=O)c1cccc(-c2nn[nH]n2)c1
[1]
  inhibition of growth at 1 µM: 2.4%
[2]
  IC50: 7500 nM
[3]
  growth inhibition (GI): inactive

## Cc1ccc(C(=O)Nc2ccc(CN3CCN(C)CC3)c(C(F)(F)F)c2)cc1NCc1cccc(-c2cccs2)c1
[2]
  IC50: > 10000 nM

## Cc1ccc(NC(=O)c2ccc(CN3CCN(C)CC3)c(C(F)(F)F)c2)cc1NC(=O)c1cccc(-c2ccccn2)c1
[1]
  inhibition of growth at 1 µM: 31%
[2]
  IC50: 15000 nM
[3]
  growth inhibition (GI): inactive

## Cc1ccc(NC(=O)c2ccc(CN3CCN(C)CC3)c(C(F)(F)F)c2)cc1NC(=O)c1cccc(-c2cncnc2)c1
[1]
  inhibition of growth at 1 µM: 76%
[2]
  IC50: 5970 nM
[3]
  growth inhibition (GI): inactive

## Cc1ccc(C(=O)Nc2ccc(CN3CCN(C)CC3)c(C(F)(F)F)c2)cc1NC(=O)c1cccc(-c2cccs2)c1
[1]
  inhibition of growth at 1 µM: 22%
[2]
  IC50: 440 nM
[3]
  inhibition of growth at 1 µM: 7%

## Cc1ccc(C(=O)Nc2ccc(CN3CCN(C)CC3)c(C(F)(F)F)c2)cc1NC(=O)c1cccc(-c2cncnc2)c1
[1]
  inhibition of growth at 1 µM: 64%
[2]
  IC50: 310 nM
[3]
  inhibition of growth at 1 µM: 9%

## Cc1ccc(NC(=O)c2ccc(CN3CCNCC3)c(C(F)(F)F)c2)cc1NC(=O)c1cccc(-c2cnn(C)c2)c1
[1]
  inhibition of growth at 1 µM: 44%
[4]
  remaining at 0.5 h, 1 µM: 72%
[2]
  IC50: 3000 nM
[25]
  Drug metabolism: Metabolite_Detected
[5]
  remaining at 0.5 h, 1 µM: 85%

## Cc1ccc(C(=O)N(C)c2ccc(CN3CCN(C)CC3)c(C(F)(F)F)c2)cc1NC(=O)c1cccc(-c2cccs2)c1
[2]
  IC50: 5900 nM

## Cc1ccc(NC(=O)c2cccc(C(F)(F)F)c2)cc1NC(=O)c1cncc(-c2cnn(C)c2)c1
[22]
  Papp A→B at 1 h, 10 µM: 12.5 ×10⁻⁶ cm/s
[6]
  Tmax: 30 min
[1]
  inhibition of growth at 1 µM: 96%
[8]
  half-life: 108 min
[4]
  remaining at 0.5 h, 1 µM: 63%
[2]
  IC50: 60 nM
[23]
  Papp B→A at 1 h, 10 µM: 32.5 ×10⁻⁶ cm/s
[11]
  bioavailability: 64%
[12]
  AUC(0-t): 6.94 µM·h
[13]
  Vd: 1.1 L/kg
[14]
  half-life: 52.2 min
[15]
  clearance: 31 mL/min/kg
[16]
  AUC(0-t): 2.24 µM·h
[17]
  Cmax: 3550 nM
[5]
  remaining at 0.5 h, 1 µM: 37%
[19]
  Cmax: 4600 nM
[3]
  growth inhibition (GI): inactive

## Cc1ccc(CNc2ccc(CN3CCN(C)CC3)c(C(F)(F)F)c2)cc1NC(=O)c1cccc(-c2cccs2)c1
[2]
  IC50: 270 nM
